# Activity calls are given as the source filed them. No cut-off for these calls is given here.
# Columns and labels:
# Assay type in all cases: functional
# CCRF-CEM = experiment: Anticancer activity against human CCRF-CEM cells after 48 hrs by sulforhodamine B assay
# Procedure, shortened: (§1)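 NCI 60-cell-line screen. Cells grown in RPMI 1640 with 5% FBS and 2 mM L-glutamine, plated at 5000–40,000 cells/well, and preincubated 24 h at 37 °C under 5% CO2. Compounds were taken from DMSO stocks and tested at five final concentrations, 10^-4 to 10^-8 M, for 48 h. Cells were TCA-fixed, stained with 0.4% SRB, and read at 515 nm. GI50, TGI and LC50 were derived as log molar values.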
# HL-60(TB) = experiment: Anticancer activity against human HL-60(TB) cells after 48 hrs by sulforhodamine B assay
# Procedure, shortened: (§2)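 NCI 60-cell-line screen. Cells were grown in RPMI 1640 with 5% FBS and 2 mM L-glutamine, seeded at 5000–40,000 cells/well and preincubated 24 h at 37 °C, 5% CO2. Compounds in DMSO were diluted in medium with gentamicin and tested at five concentrations (10^-4 to 10^-8 M) for 48 h. Cells were then fixed with TCA, stained with SRB and read at 515 nm.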
# K562 = experiment: Anticancer activity against human K562 cells after 48 hrs by sulforhodamine B assay; procedure, shortened: as §1
# MOLT-4 = experiment: Anticancer activity against human MOLT4 cells after 48 hrs by sulforhodamine B assay; procedure, shortened: as §1
# RPMI8266 = experiment: Anticancer activity against human […] cells after 48 hrs by sulforhodamine B assay; procedure, shortened: as §1
# SR = experiment: Anticancer activity against human SR cells after 48 hrs by sulforhodamine B assay
# Procedure, shortened: (§3)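 NCI 60-cell-line panel; cells grown in RPMI 1640 with 5% FBS and 2 mM L-glutamine, plated at 5000–40,000 cells/well and preincubated 24 h at 37 °C, 5% CO2. Compounds came from DMSO stocks diluted in medium with gentamicin and were tested at five final concentrations, 10^-4 to 10^-8 M, for 48 h. Cells were fixed with TCA, stained with SRB and read at 515 nm. GI50, TGI and LC50 were derived as log molar values.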
# A549 = experiment: Anticancer activity against human A549 cells after 48 hrs by sulforhodamine B assay; procedure, shortened: as §1
# EKVX = experiment: Anticancer activity against human EKVX cells after 48 hrs by sulforhodamine B assay; procedure, shortened: as §1
# HOP-62 = experiment: Anticancer activity against human HOP62 cells after 48 hrs by sulforhodamine B assay; procedure, shortened: as §1
# HOP-92 = experiment: Anticancer activity against human HOP92 cells after 48 hrs by sulforhodamine B assay; procedure, shortened: as §1
# NCI-H226 = experiment: Anticancer activity against human NCI-H226 cells after 48 hrs by sulforhodamine B assay; procedure, shortened: as §1
# NCI-H322M = experiment: Anticancer activity against human NCI-H322M cells after 48 hrs by sulforhodamine B assay; procedure, shortened: as §1
# NCI-H460 [1] = experiment: Anticancer activity against human NCI-H460 cells after 48 hrs by sulforhodamine B assay; procedure, shortened: as §1
# NCI-H522 = experiment: Anticancer activity against human NCI-H522 cells after 48 hrs by sulforhodamine B assay; procedure, shortened: as §1
# NCI-H23 = experiment: Anticancer activity against human NCI-H23 cells after 48 hrs by sulforhodamine B assay; procedure, shortened: as §2
# COLO 205 = experiment: Anticancer activity against human COLO205 cells after 48 hrs by sulforhodamine B assay; procedure, shortened: as §1
# HCC 2998 = experiment: Anticancer activity against human HCC2998 cells after 48 hrs by sulforhodamine B assay; procedure, shortened: as §1
# HCT-116 = experiment: Anticancer activity against human HCT116 cells after 48 hrs by sulforhodamine B assay; procedure, shortened: as §1
# HCT-15 = experiment: Anticancer activity against human HCT15 cells after 48 hrs by sulforhodamine B assay; procedure, shortened: as §1
# HT-29 = experiment: Anticancer activity against human HT-29 cells after 48 hrs by sulforhodamine B assay; procedure, shortened: as §1
# KM12 = experiment: Anticancer activity against human KM12 cells after 48 hrs by sulforhodamine B assay; procedure, shortened: as §1
# SW-620 = experiment: Anticancer activity against human SW620 cells after 48 hrs by sulforhodamine B assay; procedure, shortened: as §3
# SF-268 [2] = experiment: Anticancer activity against human SF268 cells after 48 hrs by sulforhodamine B assay; procedure, shortened: as §1
# SF-295 = experiment: Anticancer activity against human SF295 cells after 48 hrs by sulforhodamine B assay; procedure, shortened: as §1
# SF-539 = experiment: Anticancer activity against human SF539 cells after 48 hrs by sulforhodamine B assay; procedure, shortened: as §1
# SNB-19 = experiment: Anticancer activity against human SNB19 cells after 48 hrs by sulforhodamine B assay; procedure, shortened: as §3
# SNB-75 = experiment: Anticancer activity against human SNB75 cells after 48 hrs by sulforhodamine B assay; procedure, shortened: as §3
# U-251 = experiment: Anticancer activity against human U251 cells after 48 hrs by sulforhodamine B assay; procedure, shortened: as §3
# LOX IMVI = experiment: Anticancer activity against human LOXIMVI cells after 48 hrs by sulforhodamine B assay; procedure, shortened: as §1
# Malme-3M = experiment: Anticancer activity against human MALME-3M cells after 48 hrs by sulforhodamine B assay; procedure, shortened: as §1
# M14 = experiment: Anticancer activity against human M14 cells after 48 hrs by sulforhodamine B assay; procedure, shortened: as §1
# SK-MEL-2 = experiment: Anticancer activity against human SK-MEL-2 cells after 48 hrs by sulforhodamine B assay; procedure, shortened: as §1
# SK-MEL-28 = experiment: Anticancer activity against human SK-MEL-28 cells after 48 hrs by sulforhodamine B assay; procedure, shortened: as §1
# SK-MEL-5 = experiment: Anticancer activity against human SK-MEL-5 cells after 48 hrs by sulforhodamine B assay; procedure, shortened: as §1
# UACC-257 = experiment: Anticancer activity against human UACC257 cells after 48 hrs by sulforhodamine B assay; procedure, shortened: as §3
# UACC-62 = experiment: Anticancer activity against human UACC62 cells after 48 hrs by sulforhodamine B assay; procedure, shortened: as §3
# IGROV-1 = experiment: Anticancer activity against human IGROV1 cells after 48 hrs by sulforhodamine B assay; procedure, shortened: as §1
# OVCAR-3 = experiment: Anticancer activity against human OVCAR-3 cells after 48 hrs by sulforhodamine B assay; procedure, shortened: as §1
# OVCAR-4 = experiment: Anticancer activity against human OVCAR4 cells after 48 hrs by sulforhodamine B assay; procedure, shortened: as §1
# OVCAR-5 = experiment: Anticancer activity against human OVCAR5 cells after 48 hrs by sulforhodamine B assay; procedure, shortened: as §1
# OVCAR-8 = experiment: Anticancer activity against human OVCAR8 cells after 48 hrs by sulforhodamine B assay; procedure, shortened: as §1
# SK-OV-3 = experiment: Anticancer activity against human SKOV3 cells after 48 hrs by sulforhodamine B assay; procedure, shortened: as §1
# 786-0 = experiment: Anticancer activity against human 786-0 cells after 48 hrs by sulforhodamine B assay; procedure, shortened: as §1
# A498 = experiment: Anticancer activity against human A498 cells after 48 hrs by sulforhodamine B assay; procedure, shortened: as §1
# ACHN = experiment: Anticancer activity against human ACHN cells after 48 hrs by sulforhodamine B assay; procedure, shortened: as §1
# CAKI-1 = experiment: Anticancer activity against human Caki1 cells after 48 hrs by sulforhodamine B assay; procedure, shortened: as §1
# RXF 393 = experiment: Anticancer activity against human RXF393 cells after 48 hrs by sulforhodamine B assay; procedure, shortened: as §1
# SN12C = experiment: Anticancer activity against human SN12C cells after 48 hrs by sulforhodamine B assay; procedure, shortened: as §3
# TK-10 = experiment: Anticancer activity against human TK10 cells after 48 hrs by sulforhodamine B assay; procedure, shortened: as §3
# UO-31 = experiment: Anticancer activity against human UO31 cells after 48 hrs by sulforhodamine B assay; procedure, shortened: as §3
# PC-3 = experiment: Anticancer activity against human PC3 cells after 48 hrs by sulforhodamine B assay; procedure, shortened: as §1
# DU-145 = experiment: Anticancer activity against human DU145 cells after 48 hrs by sulforhodamine B assay; procedure, shortened: as §1
# MCF7 [3] = experiment: Anticancer activity against human MCF7 cells after 48 hrs by sulforhodamine B assay; procedure, shortened: as §1
# NCI/ADR-RES = experiment: Anticancer activity against human NCI/ADR-RES cells after 48 hrs by sulforhodamine B assay; procedure, shortened: as §1
# MDA-MB-231 = experiment: Anticancer activity against human MDA-MB-231 cells after 48 hrs by sulforhodamine B assay; procedure, shortened: as §1
# Hs-578T = experiment: Anticancer activity against human Hs 578T cells after 48 hrs by sulforhodamine B assay; procedure, shortened: as §1
# MDA-MB-435 = experiment: Anticancer activity against human MDA-MB-435 cells after 48 hrs by sulforhodamine B assay; procedure, shortened: as §1
# MDA-N = experiment: Anticancer activity against human MDA-N cells after 48 hrs by sulforhodamine B assay; procedure, shortened: as §1
# BT-549 = experiment: Anticancer activity against human BT549 cells after 48 hrs by sulforhodamine B assay; procedure, shortened: as §1
# T47D = experiment: Anticancer activity against human T47D cells after 48 hrs by sulforhodamine B assay; procedure, shortened: as §3
# NCI-H460 [4] = experiment: Anticancer activity against human NCI-H460 cells assessed as cell growth at 100 uM after 48 hrs by Alamar blue assay relative to control; settings: NCI-H460, 48 h, read-out: Activity
# Procedure, shortened: (§4)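 NCI one-dose pre-test on MCF7, NCI-H460 and SF-268. Cells were inoculated and preincubated, then exposed to a single 10^-4 M concentration for 48 h. End-point was alamar blue. Results are percent growth versus untreated control cells, with negative values indicating cell kill.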
# MCF7 [5] = experiment: Anticancer activity against human MCF7 cells assessed as cell growth at 100 uM after 48 hrs by Alamar blue assay relative to control; settings: MCF7, 48 h, read-out: Activity; procedure, shortened: as §4
# SF-268 [6] = experiment: Anticancer activity against human SF268 cells assessed as cell growth at 100 uM after 48 hrs by Alamar blue assay relative to control; settings: SF-268, 48 h, read-out: Activity; procedure, shortened: as §4
smiles,measurement,setting,value
FC(F)(F)C(=Cc1nc2ccccc2s1)C(F)(F)F,logGI50,CCRF-CEM,inactive
same,logGI50,HL-60(TB),inactive
same,logGI50,K562,inactive
same,logGI50,MOLT-4,inactive
same,logGI50,RPMI8266,inactive
same,logGI50,SR,inactive
same,logGI50,A549,inactive
same,logGI50,EKVX,inactive
same,logGI50,HOP-62,inactive
same,logGI50,HOP-92,inactive
same,logGI50,NCI-H226,inactive
same,logGI50,NCI-H322M,inactive
same,logGI50,NCI-H460 [1],inactive
same,logGI50,NCI-H522,inactive
same,logGI50,NCI-H23,inactive
same,logGI50,COLO 205,inactive
same,logGI50,HCC 2998,inactive
same,logGI50,HCT-116,inactive
same,logGI50,HCT-15,inactive
same,logGI50,HT-29,inactive
same,logGI50,KM12,inactive
same,logGI50,SW-620,inactive
same,logGI50,SF-268 [2],inactive
same,logGI50,SF-295,inactive
same,logGI50,SF-539,inactive
same,logGI50,SNB-19,inactive
same,logGI50,SNB-75,inactive
same,logGI50,U-251,inactive
same,logGI50,LOX IMVI,inactive
same,logGI50,Malme-3M,inactive
same,logGI50,M14,inactive
same,logGI50,SK-MEL-2,inactive
same,logGI50,SK-MEL-28,inactive
same,logGI50,SK-MEL-5,inactive
same,logGI50,UACC-257,inactive
same,logGI50,UACC-62,inactive
same,logGI50,IGROV-1,inactive
same,logGI50,OVCAR-3,inactive
same,logGI50,OVCAR-4,inactive
same,logGI50,OVCAR-5,inactive
same,logGI50,OVCAR-8,inactive
same,logGI50,SK-OV-3,inactive
same,logGI50,786-0,inactive
same,logGI50,A498,inactive
same,logGI50,ACHN,inactive
same,logGI50,CAKI-1,inactive
same,logGI50,RXF 393,inactive
same,logGI50,SN12C,inactive
same,logGI50,TK-10,inactive
same,logGI50,UO-31,inactive
same,logGI50,PC-3,inactive
same,logGI50,DU-145,inactive
same,logGI50,MCF7 [3],inactive
same,logGI50,NCI/ADR-RES,inactive
same,logGI50,MDA-MB-231,inactive
same,logGI50,Hs-578T,inactive
same,logGI50,MDA-MB-435,inactive
same,logGI50,MDA-N,inactive
same,logGI50,BT-549,inactive
same,logGI50,T47D,inactive
CC(NC(=O)Nc1nccs1)(C(F)(F)F)C(F)(F)F,growth at 100 µM,NCI-H460 [4],49%
same,growth at 100 µM,MCF7 [5],59%
same,growth at 100 µM,SF-268 [6],74%
